Source: PMC2939729 (Cancer cell, 2010)

Key:
TNK1 [1] = biological target: T1, TNK1 (Homo sapiens, UniProt Q13470); experiment: Inhibitory effect on TNK1 in vitro and in vivo
T1 sequence (Q13470 1-666): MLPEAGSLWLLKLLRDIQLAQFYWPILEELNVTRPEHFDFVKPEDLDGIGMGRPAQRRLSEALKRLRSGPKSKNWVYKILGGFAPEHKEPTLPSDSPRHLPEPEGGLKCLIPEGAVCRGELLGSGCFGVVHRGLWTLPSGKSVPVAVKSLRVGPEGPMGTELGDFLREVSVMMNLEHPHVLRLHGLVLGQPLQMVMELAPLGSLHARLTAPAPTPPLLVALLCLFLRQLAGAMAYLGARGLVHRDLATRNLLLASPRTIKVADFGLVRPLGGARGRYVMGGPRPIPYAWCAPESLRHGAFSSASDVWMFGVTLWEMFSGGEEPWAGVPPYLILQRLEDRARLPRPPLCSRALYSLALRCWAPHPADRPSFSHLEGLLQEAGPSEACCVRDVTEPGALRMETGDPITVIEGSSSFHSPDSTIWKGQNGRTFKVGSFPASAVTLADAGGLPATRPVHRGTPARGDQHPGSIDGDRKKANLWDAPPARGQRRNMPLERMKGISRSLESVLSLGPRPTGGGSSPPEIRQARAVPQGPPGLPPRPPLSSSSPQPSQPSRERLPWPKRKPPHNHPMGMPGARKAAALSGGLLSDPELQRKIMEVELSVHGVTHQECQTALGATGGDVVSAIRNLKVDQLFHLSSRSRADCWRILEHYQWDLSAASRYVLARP

p21 expression = p21 expression in MEF cells, western blot; format: cell-based; conditions: 5 μM, 16 hours
In short: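 Pml+/+ and Pml−/− MEFs were treated with or without test compound (5 μM) for 16 hr. Lysates were western-blotted with anti-p21 antibody. p21 was quantified by densitometry, normalised to GAPDH, and expressed relative to untreated Pml+/+ cells (set to 1). n = 5; Student's t test.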

BMK1 = BMK1 (Homo sapiens, UniProt Q13164); experiment: EGF-induced BMK1 activation in HeLa cells; format: cell-based; conditions: 1 μM compound for one hour, EGF 17 min
[2] = tested on: xenografted human (HeLa) or syngeneic mouse (LL/2) tumors; experiment: In vivo tumorigenesis experiments; design: species or system mice
In short: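 Tumour cells in DMEM were injected s.c. into the right flank of 6-week-old mice: HeLa at 5 × 10^5 into Nod/Scid mice, or LL/2 at 1 × 10^6 into C57Bl/6 mice. Groups of 6 received 50 mg/kg i.p. twice daily, starting day 1, 7 or 14 (HeLa, to day 28) or day 1, 7 or 10 (LL/2, to day 17). Controls received carrier solution. Tumours were measured by caliper every 2–3 days, volume = L × W² × 0.52. BrdU was detected in tumour sections with anti-BrdU antibody, DAPI counterstain (6 mice, 9 slices). Student's t test was used.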

[3] = tested on: BMK1-dependent transactivating activity of MEF2C; experiment: Trans-reporter assay of BMK1-dependent MEF2C transactivating activity in HEK293; format: cell-based; conditions: HEK293, 5 μM for 16 hr, luciferase
cancer cell lines = experiment: Proliferation of a wide variety of cancer cell lines; format: cell-based
DCAMKL2 = biological target: T2, DCAMKL2 (Homo sapiens, UniProt Q8N568); experiment: in vitro ATP-site competition binding assay, panel of 402 kinases; conditions: 10 μM inhibitor
T2 sequence (Q8N568 1-766): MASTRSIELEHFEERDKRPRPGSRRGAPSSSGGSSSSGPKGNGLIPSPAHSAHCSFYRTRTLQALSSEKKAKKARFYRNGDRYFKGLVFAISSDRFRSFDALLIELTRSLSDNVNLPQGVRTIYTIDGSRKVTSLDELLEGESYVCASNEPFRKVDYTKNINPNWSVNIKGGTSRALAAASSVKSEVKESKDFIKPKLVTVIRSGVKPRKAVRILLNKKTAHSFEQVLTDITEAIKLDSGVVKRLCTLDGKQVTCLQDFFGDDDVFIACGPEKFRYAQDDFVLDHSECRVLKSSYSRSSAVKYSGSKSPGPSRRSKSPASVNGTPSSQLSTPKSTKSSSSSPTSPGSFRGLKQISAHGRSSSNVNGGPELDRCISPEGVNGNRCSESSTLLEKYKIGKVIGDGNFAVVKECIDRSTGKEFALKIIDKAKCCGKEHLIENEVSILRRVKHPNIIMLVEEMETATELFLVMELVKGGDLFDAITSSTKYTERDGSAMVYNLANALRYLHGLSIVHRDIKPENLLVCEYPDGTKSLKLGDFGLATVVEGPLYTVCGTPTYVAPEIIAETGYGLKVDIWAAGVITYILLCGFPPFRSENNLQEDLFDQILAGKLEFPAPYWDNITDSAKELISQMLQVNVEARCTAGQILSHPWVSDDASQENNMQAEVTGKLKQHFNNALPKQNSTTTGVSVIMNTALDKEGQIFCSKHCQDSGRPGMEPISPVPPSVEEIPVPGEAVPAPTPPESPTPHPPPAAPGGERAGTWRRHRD

[4] = Tolerability experiments in mice, 14 days
TNK1 [5] = biological target: T1, TNK1; experiment: in vitro ATP-site competition binding assay, panel of 402 kinases; conditions: 10 μM inhibitor

Sequence of BMK1 (Q13164 whole entry): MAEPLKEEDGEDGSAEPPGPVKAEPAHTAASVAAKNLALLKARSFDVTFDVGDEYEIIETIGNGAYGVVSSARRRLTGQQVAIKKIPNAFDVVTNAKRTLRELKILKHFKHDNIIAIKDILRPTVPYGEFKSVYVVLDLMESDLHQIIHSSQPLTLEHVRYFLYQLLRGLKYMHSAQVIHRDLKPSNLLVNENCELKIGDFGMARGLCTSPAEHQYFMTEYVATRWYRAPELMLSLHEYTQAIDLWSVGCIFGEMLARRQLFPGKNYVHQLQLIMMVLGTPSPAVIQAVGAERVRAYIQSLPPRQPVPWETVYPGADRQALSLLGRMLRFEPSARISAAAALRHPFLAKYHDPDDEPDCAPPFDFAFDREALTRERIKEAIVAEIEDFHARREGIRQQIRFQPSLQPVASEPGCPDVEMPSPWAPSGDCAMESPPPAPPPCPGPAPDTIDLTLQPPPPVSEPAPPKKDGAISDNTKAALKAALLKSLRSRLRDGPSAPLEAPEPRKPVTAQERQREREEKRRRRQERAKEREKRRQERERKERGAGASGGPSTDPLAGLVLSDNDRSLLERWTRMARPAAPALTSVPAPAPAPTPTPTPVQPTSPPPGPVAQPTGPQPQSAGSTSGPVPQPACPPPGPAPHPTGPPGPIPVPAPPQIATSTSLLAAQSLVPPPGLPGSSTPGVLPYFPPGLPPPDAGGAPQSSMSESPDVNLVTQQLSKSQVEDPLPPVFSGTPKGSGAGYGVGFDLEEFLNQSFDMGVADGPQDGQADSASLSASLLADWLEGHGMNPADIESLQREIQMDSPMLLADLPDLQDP

## CCOc1cc(N2CCC(O)CC2)ccc1Nc1ncc2c(n1)N(C)c1ccccc1C(=O)N2C [XMD8-92]
TNK1 [1]
  inhibitory effect on TNK1: no significant inhibitory effect
p21 expression; Pml+/+ MEF cells
  p21 expression: significantly induced
p21 expression; Pml-/- MEF cells
  induction of p21 in PML null cells: substantially reduced
BMK1
  Growth factor-induced activation of cellular BMK1: effectively blocked
[2]; HeLa or LL/2 tumor sections, immuno-staining
  incorporation of BrdU during tumor cell division: effectively inhibited
[2]; mice, 50 mg/kg twice a day intraperitoneally
  inhibition of tumor growth: 95%
[2]; tumor-bearing mice, 50 mg/kg twice a day intraperitoneally
  side effects to the animals: without obvious side effects
[3]
  BMK1-dependent transactivating activity of MEF2C: dramatically reduced
Cancer cell lines
  effect on proliferation: inhibitory effect
DCAMKL2
  displacement by XMD8-92: greater than 90%
[4]; XMD8-92-treated mice
  vasculature instability: No vasculature instability
[4]; mice, IP dosing of 50 mg/kg, maintained throughout the 14 days
  plasma concentrations of drug: approximately 10 μM
TNK1 [5]
  displacement by XMD8-92: greater than 90%
